“Also recorded” adds a separate entry of the source. Where two headings read alike, the source gives them in different places.

One data set has as its system extracellular Aβ42. Kind of data set: Extracellular Aβ42 ELISA capture assay in N2a-AβPP695 cell supernatants. The data set is classed as cell-based. Particulars: for effect on Aftin-5 induced extracellular Aβ42 production: N2a-AβPP695, compound together with 100 μM Aftin-5, 18 h; for effect on extracellular Aβ42 level/production: N2a-AβPP695, compound alone, various concentrations. In general terms: An ELISA detects its analyte on a solid surface through an enzyme-linked reagent.

Another data set relates to SH-SY5Y. The experiment in a line: Cell viability, MTS assay, SH-SY5Y. It counts as cell-based. The conditions noted are these: read-out: IC50, cell viability (MTS assay), viability assessed 24 h later.
The next data set has as its system HT22. The experiment in a line: Cell viability, MTS assay, HT22. The conditions noted are these: read-out: IC50, cell viability (MTS assay); HT22, viability assessed 24 h later. It counts as cell-based. An outline of the steps:
(§1)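 Each line was exposed to increasing concentrations of test compound, and viability was read 24 h later by MTS. 20 μL MTS reagent per 100 μL medium, 3 h at 37°C, 5% CO₂. Absorbance read at 490 and 630 nm. IC50 derived from dose-response curves.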
A general note: Tetrazolium dyes change colour on reduction, which living cells bring about.

A further data set concerns N2a. The experiment in a line: Cell viability, MTS assay, N2a. The data set is classed as cell-based. Particulars: read-out: IC50, cell viability (MTS assay), viability assessed 24 h later. The method in brief:
as §1

Another data set relates to N2a-AβPP695. The experiment in a line: Cell viability, MTS assay, N2a-AβPP695. The data set is classed as cell-based. Particulars: for IC50: read-out: IC50, cell viability (MTS assay), N2a-AβPP695, viability assessed 24 h later.
In data set [1] the test system is KinomeScan panel of 402/442 kinases. Particulars: 402 kinases; cited from earlier work.
The subject of a further data set is extracellular Aβ40. Kind of data set: Extracellular Aβ40 ELISA capture assay in N2a-AβPP695 cell supernatants. The data set is classed as cell-based. Particulars: for IC50: read-out: IC50 Aβ40, N2a-AβPP695, GSI added 1 h before 100 μM Aftin-5, 18 h; for effect on extracellular Aβ40 in Aftin-5 treated cells: N2a-AβPP695, compound together with 100 μM Aftin-5, 18 h; for effect on extracellular Aβ40 level/production: N2a-AβPP695, compound alone, various concentrations.

The next data set deals with extracellular Aβ38. The experiment in a line: Extracellular Aβ38 ELISA capture assay in N2a-AβPP695 cell supernatants. It counts as cell-based. Particulars: for IC50: read-out: IC50 Aβ38, N2a-AβPP695, GSI added 1 h before 100 μM Aftin-5, 18 h; for effect on extracellular Aβ38 level: N2a-AβPP695, compound alone, various concentrations.
Data set [2] deals with intracellular Aβ38, Aβ40, and Aβ42. Kind of data set: Intracellular amyloids ELISA capture assay in N2a-AβPP695 cells. The data set is classed as cell-based. An outline of the steps:
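2 × 10⁶ N2a-AβPP695 cells per T25 flask in 0.5% FBS medium overnight, then treated for 18 h. Cells washed, scraped into PBS with protease inhibitors, pelleted, lysed in 1% Nonidet P-40, sonicated, and spun at 14,000 rpm for 15 min at 4°C. Lysate supernatant assayed by 6E10-capture sandwich ELISA with biotinylated Aβ38, Aβ40 or Aβ42 antibodies. Values expressed as fold over untreated cells.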

For data set [3], the system named is KinomeScan panel of 402/442 kinases. The experiment in a line: KinomeScan panel. The data set is classed as binding. Particulars: 10 μM.
In data set [4] the test system is N2a-AβPP695 cells. Kind of data set: Autophagy assessment, counting of LC3 foci by immunofluorescence. The data set is classed as cell-based. An outline of the steps:
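Cells grown on glass coverslips, fixed in 4% paraformaldehyde, permeabilised with 50 μM digitonin, and stained with a monoclonal anti-LC3 antibody. Images taken with a 40× NA 0.85 objective. LC3 foci counted automatically by image analysis.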

For data set [5], the system named is N2a-AβPP695 cells. Kind of data set: Mitochondrial parameters in cultured cells. The data set is classed as cell-based.
Data set [6] concerns mitochondria isolated from N2a-AβPP695 cells. The experiment in a line: Electron microscopy, ultrastructure of isolated mitochondria. The conditions noted are these: 100 μM Aftin-5; 50 μM Calcium; 50 μM Calcium + CsA.
For data set [7], the system named is N2a-AβPP695 cells. The experiment in a line: Electron microscopy, ultrastructure of mitochondria within cells. It counts as cell-based.
Another data set is described as follows: Animal toxicity. The data set is classed as in vivo. Particulars: per os doses up to 150 mg/kg daily for 20 days; data not shown.
Setting [8] is: N2a-AβPP695, dose-response, 18 h.

Regarding `Cn1cnc(N)c2ncnc1-2` [3-methyladenine], the “effect on Aftin-5 induced extracellular Aβ42 production” value in the data set on extracellular Aβ42 is reported as “did not interfere”.

In the case of `CN(C)c1ncnc2nc[nH]c12` [Aftin N6DA, N6-dimethylaminopurine], the “effect on extracellular Aβ42 level/production” value with extracellular Aβ42 (18 h) was “inactive”.

On to `CCC(CO)Nc1nc(N(C)Cc2ccccc2)c2ncn(C(C)C)c2n1` (centres unmarked) [Aftin-4, N^6-methyl-roscovitine], for which the concentration for half-maximal inhibition (IC50) (as a rule, the concentration needed to halve the response being measured) is 106 µM with SH-SY5Y, 74 µM in the data set on HT22, 100 µM in the data set with N2a and 90 µM in the data set with N2a-AβPP695. For the same compound, in the data set with extracellular Aβ42 (18 h), the “effect on extracellular Aβ42 level/production” value is given as “bell-shaped”. Moreover, in data set [1], the “interaction with kinases (KinomeScan)” value is “no significant interaction”.

`CC[C@H](CO)Nc1nc(N(C)c2ccccc2)c2ncn(C(C)C)c2n1` [Aftin-5]: the IC50 is 180 µM with SH-SY5Y, 194 µM with HT22, 178 µM in the data set with N2a and 150 µM with N2a-AβPP695. Also, the “cytotoxic effects on cells” value in the data set with N2a-AβPP695 (up to 100 μM, or longest exposure 6 days, data not shown) is “did not show any cytotoxic effects; also recorded: little cell toxicity”. For the same compound, in the data set with extracellular Aβ42 (N2a-AβPP695, 100 μM Aftin-5), the “time after addition at which Aβ42 production reached a plateau” value is “about 12 h”. Also, the “effect on extracellular Aβ42 level/production” value in the data set on extracellular Aβ42 (18 h) is on record as “linear up to the highest dose tested”. In addition, the “increase of Aβ42 production (up to)” value with extracellular Aβ42 (setting [8]) was > 900%. In addition, the “maximum increase of Aβ40 level” value in the data set with extracellular Aβ40 (setting [8]) was found to be 40%. Further, the “decrease of Aβ38 level” value in the data set on extracellular Aβ38 (setting [8]) is listed as > 70%. The “effect on levels of intracellular Aβ38, Aβ40, and Aβ42” value in data set [2] (N2a-AβPP695, 100 μM Aftin-5, 18 h) is given as “did not modify”. Further, in data set [3], the “interaction with kinases (KinomeScan)” value is given as “no interaction with any of the kinases”. In addition, the “effect on rapamycin-induced autophagy” value in the data set with N2a-AβPP695 cells [4] is “Neither Aftin-5 nor its inactive analog compound (2) impaired rapamycin-induced autophagy”. Besides, the “mitochondrial parameters at the cellular level, control vs treated cells” value with N2a-AβPP695 cells [5] is recorded as “essentially undistinguishable”. Besides, in the data set with N2a-AβPP695 cells [5] (24 h), the global respiration functions entry is reported as “slight inhibition”. For the same compound, the “ultrastructure of isolated mitochondria (swelling, cristae remodeling)” value in [6] was “did not induce any swelling or cristae remodeling”. Besides, the “ultrastructure of mitochondria within cells, 6 h” value with N2a-AβPP695 cells [7] (100 μM, 6 h) is given as “little detectable effects”. Besides, the “ultrastructure of mitochondria within cells, 24 h” value in the data set with N2a-AβPP695 cells [7] (100 μM, 24 h, reversible upon washing) is given as “partial mitochondrial swelling without disruption of cristae”. Further, the animal toxicity entry in “Animal toxicity” is reported as “little”.

In the case of `C[C@H](c1ccc(F)cc1CCCC(=O)O)N(c1cc(F)ccc1F)S(=O)(=O)c1ccc(Cl)cc1` [BMS 299897], the IC50 was found to be 56 nM in the data set with extracellular Aβ40 and 88 nM in the data set on extracellular Aβ38.

As to `C[C@H](NC(=O)Cc1cc(F)cc(F)c1)C(=O)NC(C(=O)OC(C)(C)C)c1ccccc1` (some centres unmarked) [DAPT], in the data set with extracellular Aβ42, the “effect on Aftin-5 induced extracellular Aβ42 production” value is “down-regulated”. In the data set on extracellular Aβ40, the “effect on extracellular Aβ40 in Aftin-5 treated cells” value is recorded as “down-regulated” and the IC50 is 62 nM. For the same compound, the “effect on extracellular Aβ38 / Aftin-5 induced Aβ38 down-regulation” value with extracellular Aβ38 (N2a-AβPP695, compound together with 100 μM Aftin-5, 18 h) is reported as “down-regulated”. Further, in the data set on extracellular Aβ38, the IC50 turned out to be 112 nM. Also, the “effect on levels of intracellular amyloids” value in data set [2] (N2a-AβPP695, 1 μM compound in presence of 100 μM Aftin-5, 18 h) is listed as “but not that of intracellular amyloids”.

`[Ca+2]` [calcium]: in data set [6], the “ultrastructure of isolated mitochondria (swelling, cristae remodeling)” value was “strong swelling”.

For the compound `C[C@H](CS)C(=O)N1CCC[C@H]1C(=O)O` [captopril], the “effect on extracellular Aβ42 level/production” value in the data set on extracellular Aβ42 (18 h) was “no effects”. The “effect on extracellular Aβ40 level/production” value with extracellular Aβ40 (18 h) is listed as “no effects”. In the data set with extracellular Aβ38 (18 h), the “effect on extracellular Aβ38 level” value was “no effects”.

With `CN(Cc1ccccc1)c1nc(N)nc2[nH]cnc12` [compound (2)], in the data set with extracellular Aβ42 (18 h), the “effect on extracellular Aβ42 level/production” value was “inactive”. Also, the “effect on rapamycin-induced autophagy” value in the data set on N2a-AβPP695 cells [4] was “Neither Aftin-5 nor its inactive analog compound (2) impaired rapamycin-induced autophagy”.

As for `COc1cccc2c1C(=O)c1c(O)c3c(c(O)c1C2=O)C[C@@](O)(C(=O)CO)C[C@@H]3O[C@H]1C[C@H](N)[C@H](O)[C@H](C)O1` [doxorubicin], the “ultrastructure of mitochondria within cells, positive control” value in the data set on N2a-AβPP695 cells [7] (5 μM doxorubicin) was “altered the structure of cristae and induced cell death”.

As for `CC(C)C[C@H](NP(=O)(O)O[C@@H]1O[C@@H](C)[C@H](O)[C@@H](O)[C@H]1O)C(=O)N[C@@H](Cc1c[nH]c2ccccc12)C(=O)O` [phosphoramidon], the “effect on extracellular Aβ42 level/production” value with extracellular Aβ42 (18 h) was “no effects”. The “effect on extracellular Aβ40 level/production” value with extracellular Aβ40 (18 h) was “no effects”. Besides, the “effect on extracellular Aβ38 level” value with extracellular Aβ38 (18 h) was “no effects”.

As for `C[C@H](N[C@@H](CCc1ccccc1)C(=O)O)C(=O)N1Cc2ccccc2C[C@H]1C(=O)O` [quinaprilat], the “effect on extracellular Aβ42 level/production” value with extracellular Aβ42 (18 h) is reported as “no effects”. In addition, the “effect on extracellular Aβ40 level/production” value with extracellular Aβ40 (18 h) is reported as “no effects”. In the data set with extracellular Aβ38 (18 h), the “effect on extracellular Aβ38 level” value is recorded as “no effects”.

`CO[C@H]1C[C@@H]2CC[C@@H](C)[C@@](O)(O2)C(=O)C(=O)N2CCCC[C@H]2C(=O)O[C@H]([C@H](C)C[C@@H]2CC[C@@H](O)[C@H](OC)C2)CC(=O)[C@H](C)/C=C(\C)[C@@H](O)[C@@H](OC)C(=O)[C@H](C)C[C@H](C)/C=C/C=C/C=C/1C` [rapamycin]: the “effect on Aftin-5 induced extracellular Aβ42 production” value in the data set with extracellular Aβ42 was “did not prevent”. In the data set with N2a-AβPP695 cells [4], the “autophagy, LC3 foci, compound alone” value is “accumulation of LC3 foci”.

As to `CC[C@H](CO)Nc1nc(NCc2ccccc2)c2ncn(C(C)C)c2n1` [roscovitine, (R)-Roscovitine], the “effect on extracellular Aβ42 level/production” value in the data set with extracellular Aβ42 (18 h) is recorded as “little effect”.

In the case of `O=C(O)CNC(=O)C(CS)Cc1ccccc1` (centres unmarked) [thiorphan], the “effect on extracellular Aβ42 level/production” value in the data set with extracellular Aβ42 (18 h) is “no effects”. Also, the “effect on extracellular Aβ40 level/production” value in the data set with extracellular Aβ40 (18 h) is “no effects”. Further, the “effect on extracellular Aβ38 level” value in the data set on extracellular Aβ38 (18 h) was “no effects”.

Regarding β-secretase inhibitor IV, the “effect on Aftin-5 induced extracellular Aβ42 production” value with extracellular Aβ42 is listed as “inhibited production”. Moreover, the “effect on extracellular Aβ40 in Aftin-5 treated cells” value in the data set with extracellular Aβ40 is “inhibited production”.
